Laboratory results from ChEMBL document CHEMBL5058577, “EUbOPEN Chemogenomics Library 2 (Multiplex)” (2022).

Tested on: HEK-293T
Experiment: Multiplex assay against HEK293T
Type: toxicity, cell-based
Settings: human
Summary of the method: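 Cells stained live at seeding with Hoechst33342, BioTracker Green Microtubule Cytoskeleton Dye, MitoTracker Red and Annexin V Alexa Fluor 680 were imaged on a CQ1 microscope at 37°C and 5% CO2 after compound addition. Their classification by CellPathfinder machine-learning gating ran from Hoechst high-intensity objects versus normal cells, to healthy, pyknosed or fragmented nuclei among normal cells, to mitotic or apoptotic among pyknosed cells. Tubulin, mitochondrial-mass and membrane-permeability phenotypes are per cents of healthy-nucleus cells.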

[1] = 12 h, 1 µM, compound concentration 1 uM, replicate 1
[2] = 12 h, 1 µM, compound concentration 1 uM, replicate 2
[3] = 12 h, 10 µM, compound concentration 10 uM, replicate 1
[4] = 12 h, 10 µM, compound concentration 10 uM, replicate 2
[5] = 24 h, 1 µM, compound concentration 1 uM, replicate 1
[6] = 24 h, 1 µM, compound concentration 1 uM, replicate 2
[7] = 24 h, 10 µM, compound concentration 10 uM, replicate 1
[8] = 24 h, 10 µM, compound concentration 10 uM, replicate 2
[9] = 48 h, 1 µM, compound concentration 1 uM, replicate 1
[10] = 48 h, 1 µM, compound concentration 1 uM, replicate 2
[11] = 48 h, 10 µM, compound concentration 10 uM, replicate 1
[12] = 48 h, 10 µM, compound concentration 10 uM, replicate 2

## CN1CCN(c2cc(-c3ccccc3)nc(N)n2)CC1
[1]
  Population Apoptotic (%): 40%
  Population Fragmented Nuclei (%): 8%
  Population Healthy Nuclei (%): 79%
  Population Hoechst High Intensity Objects (%): 6%
  Population Membrane Permeable-Phenotype (%): 0%
  Population Mitochondria Different-Phenotype (%): 35%
  Population Mitotic Cells (%): 60%
  Population Normal (%): 93%
  Population Pyknosed Nuclei (%): 11%
  Population Tubulin-Different-Phenotype (%): 21%
  Total Cell Count: 383
[2]
  Population Apoptotic (%): 34%
  Population Fragmented Nuclei (%): 5%
  Population Healthy Nuclei (%): 84%
  Population Mitochondria Different-Phenotype (%): 48%
  Population Mitotic Cells (%): 65%
  Population Pyknosed Nuclei (%): 10%
  Population Tubulin-Different-Phenotype (%): 16%
  Total Cell Count: 354
[3]
  Population Apoptotic (%): 23%
  Population Fragmented Nuclei (%): 7%
  Population Healthy Nuclei (%): 82%
  Population Hoechst High Intensity Objects (%): 7%
  Population Membrane Permeable-Phenotype (%): 0%
  Population Mitochondria Different-Phenotype (%): 46%
  Population Mitotic Cells (%): 76%
  Population Normal (%): 92%
  Population Pyknosed Nuclei (%): 9%
  Population Tubulin-Different-Phenotype (%): 30%
  Total Cell Count: 416
[4]
  Population Apoptotic (%): 36%
  Population Fragmented Nuclei (%): 6%
  Population Healthy Nuclei (%): 81%
  Population Hoechst High Intensity Objects (%): 10%
  Population Mitochondria Different-Phenotype (%): 63%
  Population Mitotic Cells (%): 63%
  Population Normal (%): 89%
  Population Pyknosed Nuclei (%): 12%
  Population Tubulin-Different-Phenotype (%): 20%
  Total Cell Count: 296
[5]
  Population Apoptotic (%): 20%
  Population Fragmented Nuclei (%): 9%
  Population Healthy Nuclei (%): 79%
  Population Hoechst High Intensity Objects (%): 4%
  Population Membrane Permeable-Phenotype (%): 1%
  Population Mitochondria Different-Phenotype (%): 16%
  Population Mitotic Cells (%): 79%
  Population Normal (%): 95%
  Population Pyknosed Nuclei (%): 11%
  Population Tubulin-Different-Phenotype (%): 12%
  Total Cell Count: 488
[6]
  Population Apoptotic (%): 36%
  Population Healthy Nuclei (%): 82%
  Population Mitochondria Different-Phenotype (%): 24%
  Population Mitotic Cells (%): 63%
  Population Pyknosed Nuclei (%): 8%
  Population Tubulin-Different-Phenotype (%): 8%
  Total Cell Count: 480
[7]
  Population Apoptotic (%): 44%
  Population Fragmented Nuclei (%): 13%
  Population Healthy Nuclei (%): 75%
  Population Hoechst High Intensity Objects (%): 6%
  Population Membrane Permeable-Phenotype (%): 0%
  Population Mitochondria Different-Phenotype (%): 32%
  Population Mitotic Cells (%): 55%
  Population Normal (%): 93%
  Population Pyknosed Nuclei (%): 11%
  Population Tubulin-Different-Phenotype (%): 19%
  Total Cell Count: 577
[8]
  Population Apoptotic (%): 34%
  Population Fragmented Nuclei (%): 9%
  Population Healthy Nuclei (%): 79%
  Population Hoechst High Intensity Objects (%): 9%
  Population Mitochondria Different-Phenotype (%): 50%
  Population Mitotic Cells (%): 65%
  Population Normal (%): 90%
  Population Tubulin-Different-Phenotype (%): 17%
  Total Cell Count: 378
[9]
  Population Apoptotic (%): 23%
  Population Fragmented Nuclei (%): 13%
  Population Healthy Nuclei (%): 78%
  Population Hoechst High Intensity Objects (%): 1%
  Population Membrane Permeable-Phenotype (%): 1%
  Population Mitochondria Different-Phenotype (%): 12%
  Population Mitotic Cells (%): 76%
  Population Normal (%): 98%
  Population Pyknosed Nuclei (%): 7%
  Population Tubulin-Different-Phenotype (%): 12%
  Total Cell Count: 745
[10]
  Population Apoptotic (%): 14%
  Population Healthy Nuclei (%): 80%
  Population Hoechst High Intensity Objects (%): 2%
  Population Membrane Permeable-Phenotype (%): 0%
  Population Mitochondria Different-Phenotype (%): 14%
  Population Mitotic Cells (%): 85%
  Population Normal (%): 97%
  Population Pyknosed Nuclei (%): 6%
  Population Tubulin-Different-Phenotype (%): 9%
  Total Cell Count: 804
[11]
  Population Apoptotic (%): 16%
  Population Fragmented Nuclei (%): 17%
  Population Healthy Nuclei (%): 75%
  Population Hoechst High Intensity Objects (%): 3%
  Population Membrane Permeable-Phenotype (%): 0%
  Population Mitochondria Different-Phenotype (%): 25%
  Population Mitotic Cells (%): 83%
  Population Normal (%): 96%
  Population Pyknosed Nuclei (%): 6%
  Population Tubulin-Different-Phenotype (%): 14%
  Total Cell Count: 861
[12]
  Population Apoptotic (%): 27%
  Population Fragmented Nuclei (%): 13%
  Population Healthy Nuclei (%): 81%
  Population Membrane Permeable-Phenotype (%): 1%
  Population Mitochondria Different-Phenotype (%): 24%
  Population Mitotic Cells (%): 72%
  Population Pyknosed Nuclei (%): 4%
  Population Tubulin-Different-Phenotype (%): 11%
  Total Cell Count: 645
